Source: PubChem
The list is not random: actives were taken first. Their share in the collection is about 1.8%.
CHRM5 antagonist: CHRM5 antagonism in calcium assay; P08912; CHO-hM5 cells, Fluo-8 calcium fluorescence, ACh EC80; inhibition, % at 3 µM; 0.59% of 360,000 active;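 active = inhibition above a per-plate cutoff, the mean of that plate's test compounds plus 3 SD, cut at about 27% in these data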
M4 ag: CHRM4 agonism in calcium assay; P08173; CHO-K1 hM4/Gqi5, Fluo-8 calcium fluorescence; vehicle 0%, full acetylcholine response 100%; activation, % at 3 µM; 0.14% of 360,000 active; AID 624127;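 active = activation above the run mean over all test wells plus 3 SD, cut at about 32% in these data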;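 note: peak over basal fluorescence ratio per well then scaled between controls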
Target sequence (P08173 whole entry, looked up): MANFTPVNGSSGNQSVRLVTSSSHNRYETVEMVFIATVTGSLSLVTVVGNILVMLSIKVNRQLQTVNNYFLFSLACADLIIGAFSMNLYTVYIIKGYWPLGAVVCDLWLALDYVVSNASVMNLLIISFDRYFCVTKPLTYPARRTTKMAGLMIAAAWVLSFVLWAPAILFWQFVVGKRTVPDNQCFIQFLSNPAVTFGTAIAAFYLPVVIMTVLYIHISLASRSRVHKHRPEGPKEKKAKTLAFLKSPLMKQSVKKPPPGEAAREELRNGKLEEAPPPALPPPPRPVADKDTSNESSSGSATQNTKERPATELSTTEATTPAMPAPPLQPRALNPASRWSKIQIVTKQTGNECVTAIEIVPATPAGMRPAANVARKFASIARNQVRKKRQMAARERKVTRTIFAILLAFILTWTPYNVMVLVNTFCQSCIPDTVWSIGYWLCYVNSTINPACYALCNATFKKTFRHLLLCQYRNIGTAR
CHRM5 agonist: CHRM5 agonism in calcium assay; P08912; CHO-K1 hM5 cells, Fluo-8 calcium fluorescence; 0% DMSO wells, 100% maximal acetylcholine response; activation, % at 3 µM; 0.19% of 360,000 active;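 active = activation above the run's mean over test compounds plus 3 SD, cut at about 23% in these data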;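 note: signal is peak over basal fluorescence ratio across the kinetic read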
CHRM4 PAM: potentiates acetylcholine response at human M4 receptor | CHO-K1 hM4/Gqi5, Fluo-8 calcium fluorescence, ACh EC20; 0% = ACh EC20, 100% = maximal ACh | activation, % at 3 µM | P08173 | 0.4% of 360,000 active;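 active = activation above its plate's cutoff, the mean activation of sample wells plus 3 SD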
CHRM4 antagonist: CHRM4 antagonism in calcium assay. P08173. CHO-hM4 cells, ACh EC80, Fluo-8 calcium fluorescence. inhibition, % at 3 µM. 0.73% of 360,000 active. AID 624125;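 active = inhibition above its plate's cutoff, the mean inhibition of sample wells plus 3 SD, cut at about 27% in these data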
CHRM5 PAM: potentiates acetylcholine response at human M5 receptor; P08912; CHO-K1 hM5, Fluo-8 calcium, ACh EC20 PAM; 0% = ACh EC20, 100% = ACh EC100; activation, % at 3 µM; 0.3% of 360,000 active;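 active = activation above the run cutoff, the mean activation of all test compounds plus 3 SD, cut at about 18% in these data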
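system = human M5 receptor in CHO-K1 cells | compound = one concentration, 3 µM final (nominal) | schedule = Post-acetylcholine fluorescence recording 140 s | signal = Fluo-8 calcium dye fluorescence, kinetic read | benchmarks = low control EC20 acetylcholine (0%), high control EC100 acetylcholine (100%) | repeats = singlicate, one well per test compound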
Hits are given with their value; n = inactive.

SMILES	CHRM5 antagonist	M4 ag	CHRM5 agonist	CHRM4 PAM	CHRM4 antagonist	CHRM5 PAM
COc1cc(Br)cc(CN2CCN(C)CC2)c1O	n	n	n	n	41	n
O=C1CN(C(=O)COC(=O)Cc2ccccc2)c2ccccc2N1	n	n	n	n	n	n
O=c1[nH]c2ccccc2n1C1CCN(C(c2cccs2)c2nnnn2Cc2ccccc2)CC1 (centres undefined)	n	n	n	n	n	n
CNc1cc(Cl)c2nonc2c1[N+](=O)[O-]	n	n	n	n	34	n
O=C(c1ccc(N2CC3CC(C2)c2cccc(=O)n2C3)c([N+](=O)[O-])c1)N1CCCC1 (centres undefined)	n	n	n	n	n	n
COc1ccc(S(=O)(=O)NC(CC(=O)N2CCC3(CC2)OCCO3)C(C)C)cc1 (centres undefined)	n	n	n	n	n	n
CN1/C(=C\C=C2C(=O)NC(=O)NC2=O)C(C)(C)c2ccccc21	n	n	n	n	n	n
O=c1[nH]c2ccccc2n1C1CCN(C(c2ccccc2OC(F)(F)F)c2nnnn2Cc2ccccc2)CC1 (centres undefined)	n	n	n	n	n	n
CN(Cc1cccc(-c2ccncc2)c1)C(=O)Oc1ccccc1Cc1ccccc1	43	n	n	n	37	n
CCS(=O)(=O)NCc1nnc2n1-c1ccc(Cl)cc1C(c1ccccc1)=NC2	n	n	n	n	n	n
COC(=O)C1=C(C)NC(=S)NC1c1ccc(N(CCCl)CCCl)cc1Cl (centres undefined)	n	n	n	n	n	18
Clc1ccc(OCC#CCN2CCCCCC2)cc1	35	n	n	n	33	n
COC(=NC1CCCC1)C(O)c1c[nH]c2ccccc12 (centres undefined)	n	n	n	n	n	n
CCN1/C(=C/C=C/C2=[N+](CC)c3ccccc3C2(C)C)C(C)(C)c2ccccc21	97	365	501	n	95	n
CCC(CC)NC1CCCCC1OC (centres undefined)	n	n	n	n	n	n
CSCCC(c1nnnn1Cc1ccccc1)N1CCC2(CC1)C(=O)NCN2c1ccccc1 (centres undefined)	n	n	44	n	n	n
O=c1[nH]c2ccccc2n1C1CCN(C(CCc2ccccc2)c2nnnn2Cc2ccccc2)CC1 (centres undefined)	n	n	n	n	n	n
CCn1c(=O)cc(SCC(=O)N2CCC3(CC2)OCCO3)c2ccccc21	n	n	n	n	n	n
CC(C)(C)n1c(O)c(C=Nc2ccc3c(c2)CCC3)c(=O)[nH]c1=O	n	n	n	n	n	n
CCOC(=O)C1=C(N)OC2=C(C(=O)CCC2)C12C(=O)N(C)c1ccccc12 (centres undefined)	n	n	n	n	n	n
COc1ccc(Br)cc1CN1CCN(CCO)CC1	n	n	n	n	n	n
CS(=O)(=O)c1ccc(C2=C(CNC(=O)c3ccc([N+](=O)[O-])cc3)[C@H]3CC[C@@H](C2)N3CCOc2ccccc2)cc1	n	n	n	n	n	n
CSCCC(c1nnnn1Cc1ccccc1)N1CCC(n2c(=O)[nH]c3ccccc32)CC1 (centres undefined)	n	n	30	n	n	n
O=C1NCN(c2ccccc2)C12CCN(C(CCc1ccccc1)c1nnnn1-c1ccc3c(c1)OCCO3)CC2 (centres undefined)	n	n	n	n	n	n
CC(C)(C)c1cc(OC(=O)Cc2ccccc2)ccc1O	n	n	n	n	n	19
COc1ccc(OCC#CCN2CCC(C)CC2)cc1	n	n	n	n	n	n
O=C(Cc1ccccc1)Oc1cccc(N2C(=O)CCC2=O)c1	n	n	n	n	n	n
O=c1[nH]c2ccccc2n1C1CCN(C(c2nnnn2Cc2ccccc2)C2CC2)CC1 (centres undefined)	n	n	n	n	29	n
O=C1C2CCCN2C(c2cccnc2)N1c1ccc(Cl)cc1 (centres undefined)	n	n	n	30	n	n
